Usually inhibition stands for the change of the read-out against control, counted positive when it falls. Broadly, the IC50 is the point on the concentration scale where inhibition reaches its midpoint. The term Kd denotes the concentration at which binding is half-saturated.

Results on twelve compounds are retold here after ChEMBL document CHEMBL1129637, “Conformationally defined 6-s-trans-retinoic acid analogs. 3. Structure-activity relationships for nuclear receptor binding, transcriptional activity, and cancer chemopreventive activity” (J Med Chem, 1996).

Where “and” joins values, the source holds several entries; their conditions need not be identical. Equal values may be shown once.

In experiment [1] the target is Cellular retinoic acid-binding protein 1 (Gallus gallus) (UniProt P40220). Kind of experiment: Inhibition of chick skin Cytoplasmic retinoic acid binding protein at 100-fold excess ligand.
Chain of Cellular retinoic acid-binding protein 1 (Gallus gallus) (P40220 whole entry): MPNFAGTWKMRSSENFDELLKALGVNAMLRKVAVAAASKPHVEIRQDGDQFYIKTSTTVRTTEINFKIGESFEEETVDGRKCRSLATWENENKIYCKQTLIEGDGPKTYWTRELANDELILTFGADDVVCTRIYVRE
Experiment [2] addresses Cellular retinoic acid-binding protein 1 (Gallus gallus, UniProt P40220). Put plainly: Inhibition of [3H]ATRA binding to chick skin Cytoplasmic retinoic acid binding protein.
Experiment [3] has as its target Cellular retinoic acid-binding protein 1 (Mus musculus, UniProt P62965). Put plainly: Inhibition of [3H]ATRA binding to murine Cytoplasmic retinoic acid binding protein (CRABP) type 1.
Experiment [4] concerns the target T1, Cellular retinoic acid-binding protein 2 (Mus musculus, UniProt P22935).
T1 sequence (P22935 whole entry): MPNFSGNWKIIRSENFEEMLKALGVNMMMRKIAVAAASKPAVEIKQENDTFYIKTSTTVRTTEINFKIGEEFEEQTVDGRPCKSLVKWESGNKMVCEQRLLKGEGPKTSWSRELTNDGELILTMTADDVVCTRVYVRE
Kind of experiment: Inhibition of [3H]ATRA binding to murine Cytoplasmic retinoic acid binding protein (CRABP) type 2.

For experiment [5], the species on record is Mus musculus. Kind of experiment: Antitumor activity in Mouse Skin Papilloma model. In kind it is functional. The method in brief: (§1)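 Carcinogen-induced papillomas on mouse dorsal skin, with test retinoid applied 1 h before TPA. Percent papilloma reduction = (1 − mean tumors in retinoid-treated animals / mean tumors in controls) × 100. ED50 came from probit analysis of a dose-response curve. Estimated standard error is 20% of the mean.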

The species entered for experiment [6] is Mus musculus. Kind of experiment: Percentage papilloma reduction (81) at 45.9 nmol dose 1 hr prior to TPA. The format is functional. The method in brief: as §1
In experiment [7] the target is T2, Retinoic acid receptor RXR-alpha (Homo sapiens, UniProt P19793).
T2 sequence (P19793 whole entry): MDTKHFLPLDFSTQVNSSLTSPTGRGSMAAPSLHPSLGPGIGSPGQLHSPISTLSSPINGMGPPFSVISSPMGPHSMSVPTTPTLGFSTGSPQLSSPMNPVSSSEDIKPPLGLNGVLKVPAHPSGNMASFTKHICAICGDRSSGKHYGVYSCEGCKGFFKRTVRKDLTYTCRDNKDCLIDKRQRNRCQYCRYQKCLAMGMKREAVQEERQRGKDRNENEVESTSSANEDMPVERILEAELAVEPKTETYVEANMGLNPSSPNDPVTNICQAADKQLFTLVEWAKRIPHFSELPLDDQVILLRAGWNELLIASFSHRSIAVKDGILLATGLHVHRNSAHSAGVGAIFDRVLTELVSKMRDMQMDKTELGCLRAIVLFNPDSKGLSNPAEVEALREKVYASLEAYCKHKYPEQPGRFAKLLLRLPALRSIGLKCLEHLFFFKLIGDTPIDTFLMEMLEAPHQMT
Kind of experiment: Inhibition of binding to human Retinoic acid receptor RXR DEF domain.

Experiment [8] addresses T3, Retinoic acid receptor alpha (Mus musculus, UniProt P11416).
T3 sequence (P11416 whole entry): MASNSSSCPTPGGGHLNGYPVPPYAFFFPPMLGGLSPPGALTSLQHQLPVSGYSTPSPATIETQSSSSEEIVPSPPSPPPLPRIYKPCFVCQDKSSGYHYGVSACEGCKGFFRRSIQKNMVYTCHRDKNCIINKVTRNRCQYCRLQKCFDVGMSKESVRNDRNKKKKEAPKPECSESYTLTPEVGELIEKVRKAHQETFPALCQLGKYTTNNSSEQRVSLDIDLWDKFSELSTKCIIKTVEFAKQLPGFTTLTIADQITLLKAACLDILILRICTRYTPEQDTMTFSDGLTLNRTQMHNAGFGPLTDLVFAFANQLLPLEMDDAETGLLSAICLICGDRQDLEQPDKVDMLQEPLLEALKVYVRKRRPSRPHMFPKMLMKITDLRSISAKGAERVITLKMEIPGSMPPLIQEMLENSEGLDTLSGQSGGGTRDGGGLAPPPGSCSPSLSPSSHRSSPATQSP
Kind of experiment: Inhibition of [3H]ATRA binding to mouse Retinoic acid receptor RAR alpha. The method in brief:
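Radioligand competition assay for RARα, measuring inhibition of [3H]-(all-E)-RA binding by unlabeled retinoid over a dose series to derive IC50.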

Experiment [9] addresses T4, Retinoic acid receptor alpha (Mus musculus) (UniProt P11416).
T4 sequence (whole entry): T3 sequence (P11416 whole entry)
Put plainly: Percent inhibition of [3H]ATRA binding to mouse Retinoic acid receptor RAR alpha. Further details: concentration or dose not given beside the values. The note with it: concentration not given here. An outline of the steps:
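RARα was exposed to 1000 nM test retinoid plus 5 nM [3H]-(all-E)-RA. Displacement was compared with a positive control of 1000 nM unlabeled (all-E)-RA and with a no-retinoid control.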

Experiment [10] concerns the target T5, Retinoic acid receptor RXR-alpha (Mus musculus, UniProt P28700).
T5 sequence (P28700 whole entry): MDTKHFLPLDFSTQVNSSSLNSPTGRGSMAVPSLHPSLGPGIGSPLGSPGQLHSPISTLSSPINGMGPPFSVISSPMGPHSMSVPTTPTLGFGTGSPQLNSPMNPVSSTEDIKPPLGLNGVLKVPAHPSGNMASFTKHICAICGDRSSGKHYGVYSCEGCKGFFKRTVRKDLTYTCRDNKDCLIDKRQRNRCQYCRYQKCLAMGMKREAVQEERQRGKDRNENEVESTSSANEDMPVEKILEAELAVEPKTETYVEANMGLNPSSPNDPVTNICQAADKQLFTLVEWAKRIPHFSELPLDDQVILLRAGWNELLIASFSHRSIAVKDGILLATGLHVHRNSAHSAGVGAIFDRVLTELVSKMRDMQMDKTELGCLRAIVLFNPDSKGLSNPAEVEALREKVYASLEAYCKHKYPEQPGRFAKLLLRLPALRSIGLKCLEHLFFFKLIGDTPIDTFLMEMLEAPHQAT
Put plainly: Inhibition of [3H]-(9Z)-RA binding to mouse Retinoic acid receptor RXR alpha.

Experiment [11] in a line: Inhibition of [3H]ATRA binding to Cytoplasmic retinoic acid binding protein (CRABP) type 1.
The species entered for experiment [12] is Mus musculus. Put plainly: Antitumor activity in Mouse Skin Papilloma model * Value determined by Dawson et al. In kind it is functional.

Chain of Cellular retinoic acid-binding protein 1 (Gallus gallus, UniProt P40220) (P40220 whole entry): as the sequence (P40220 whole entry) above
Chain of Cellular retinoic acid-binding protein 1 (Mus musculus, UniProt P62965) (P62965 whole entry): as the sequence (P40220 whole entry) above, with I68V, S71G, A86P, Y95H, K97T, I101L counted along it

As for `CC(=C\C=C\C(C)=C\C(=O)O)/C=C1/C=CCCC1`, the figures for the inhibition in [1] and in [9] were 50% and 55%, respectively. Further, the values for the IC50 in [2], in experiment [8] and in [10] were more than 10000 nM, 600 nM and more than 2000 nM, respectively. Further, the dissociation constant (Kd) in experiment [3] was 3 nM; in [4], 13 nM; in experiment [7], more than 200 nM. In the experiment filed under Mus musculus [5], this compound showed an ED50 of more than 1000 nM. The compound also registered a Reduction in the experiment listed under Mus musculus [6] of 22%.
With `CC1=C(C(C)C)/C(=C/C(C)=C\C=C\C(C)=C\C(=O)O)CCC1`, the inhibition was determined as 43% in experiment [1] and 37% in experiment [9]. The Kd was more than 200 nM in experiment [3] and 33 nM in experiment [7]. In addition, the ED50 in the experiment filed under Mus musculus [5] was more than 100 nM. Further, in the experiment filed under Mus musculus [6], the Reduction came to 30%. The IC50 in [8] is more than 1000 nM; in experiment [10], 620 nM.
`CCC1=C(C(C)C)/C(=C/C(C)=C\C=C\C(C)=C\C(=O)O)CCC1`: the inhibition came to 15% in experiment [1] and 42% in [9]. Also, the IC50 is more than 10000 nM in experiment [2] and 1000 nM in experiment [10]. The equilibrium dissociation constant (Kd) in experiment [3] is more than 200 nM; in experiment [4], more than 200 nM; in experiment [7] it was 16 nM. Besides, in the experiment listed under Mus musculus [5], the ED50 was more than 100 nM. The compound further registered a Reduction in the experiment filed under Mus musculus [6] of 43%.
Consider `C\C(C=C1C=CCCC1)=C/C=C/C(C)=C/C(=O)O`, for which the inhibition in [1] and in experiment [9] was 45% each time. In addition, the Kd in experiment [4] was 3 nM and 10 nM; in [7], more than 200 nM. In addition, the IC50 is more than 2000 nM in experiment [8], more than 2000 nM in [10] and more than 10000 nM in experiment [11].
In the experiment listed under Mus musculus [12], `CC(=CC(=O)O)/C=C/C=C(C)/C=C/C1=C(C)CCCC1(C)C` [ISOTRETINOIN] came in with an ED50 of 64 nmol.
For the compound `CCC1=C(C(C)C)/C(=C/C(C)=C/C=C/C(C)=C/C(=O)O)CCC1`, the values for the inhibition in experiment [1] and in experiment [9] were 100% and 98%, respectively. Also, in the experiment filed under Mus musculus [5], the ED50 worked out at 2.5 nM. Further, in the experiment filed under Mus musculus [6], the Reduction is 99%. The IC50 in experiment [10] is more than 2000 nM.
In the experiment listed under Mus musculus [5], `CCC1=C(C(C)C)/C(=C/C(C)=C/C=C/C(C)=CC(=O)O)CCC1` returned an ED50 of 4.7 nmol. For the same compound, the Reduction in the experiment listed under Mus musculus [6] was determined as 81%.
In the case of `CC1=C(C(C)C)/C(=C/C(C)=C/C=C/C(C)=C/C(=O)O)CCC1`, the inhibition in experiment [1] and in experiment [9] was 100% each time. Further, the Kd in experiment [3] is 1 nM; in [7] it was more than 200 nM. Moreover, the ED50 in the experiment listed under Mus musculus [5] came to 5 nM. Further, the Reduction in the experiment listed under Mus musculus [6] came out at 95%. Moreover, the figures for the IC50 in experiment [8] and in experiment [10] were 8 nM and more than 2000 nM, respectively.
On to `CC1=C(/C=C/C(C)=C/C=C/C(C)=C/C(=O)O)C(C)(C)CCC1` [TRETINOIN], for which the inhibition in experiment [1] and in experiment [9] was 100% throughout. The compound also had an ED50 in the experiment filed under Mus musculus [5] of 3 nM. Besides, the Reduction in the experiment listed under Mus musculus [6] turned out to be 95%.
Consider `CC1=C(C)/C(=C/C(C)=C\C=C\C(C)=C\C(=O)O)CCC1`, for which the inhibition in experiment [1] and in experiment [9] was 10% each time. Further, the results for the IC50 in [2], in experiment [8] and in experiment [10] were more than 10000 nM, more than 2000 nM and more than 2000 nM, respectively. Moreover, the Kd in [3] is more than 200 nM; in experiment [4] it was more than 200 nM; in experiment [7], 120 nM. Besides, the Reduction in the experiment filed under Mus musculus [6] is 50%.
As to `CC1=C(C)/C(=C/C(C)=C/C=C/C(C)=C/C(=O)O)CCC1`, the inhibition in experiment [1] and in experiment [9] was 90% throughout. In addition, the IC50 in [2] was 1300 nM; in experiment [8] it was 55 nM; in experiment [10] it was more than 2000 nM. For the same compound, the Kd in [3] was 1.2 nM; in experiment [4] it was 13 nM; in experiment [7], more than 200 nM. In the experiment filed under Mus musculus [5], this compound yielded an ED50 of 490 nM. The compound further gave a Reduction in the experiment listed under Mus musculus [6] of 32%.
For `CC1=C(/C=C/C(C)=C\C=C\C(C)=C\C(=O)O)C(C)(C)CCC1` [ALITRETINOIN], the values for the inhibition in experiment [1] and in experiment [9] were 25% and 95%, respectively. The compound further came in with an ED50 in the experiment filed under Mus musculus [5] of 2.1 nM. The Reduction in the experiment listed under Mus musculus [6] stood at 95%.
